Results: ChEMBL document CHEMBL1134845, “Syntheses and biological activities of a novel group of steroidal derived inhibitors for human Cdc25A protein phosphatase” (J Med Chem, 2001)
Values belong to the compound of their own block, whether it stands above or below them.

Experiments:
[1] = target: T1, M-phase inducer phosphatase 1 (Homo sapiens, UniProt P30304); experiment: (§1) Inhibitory activity tested against cell division cycle 25A (assay using fluorescein diphosphate (FDP) as substrate)
T1 sequence (P30304 whole entry): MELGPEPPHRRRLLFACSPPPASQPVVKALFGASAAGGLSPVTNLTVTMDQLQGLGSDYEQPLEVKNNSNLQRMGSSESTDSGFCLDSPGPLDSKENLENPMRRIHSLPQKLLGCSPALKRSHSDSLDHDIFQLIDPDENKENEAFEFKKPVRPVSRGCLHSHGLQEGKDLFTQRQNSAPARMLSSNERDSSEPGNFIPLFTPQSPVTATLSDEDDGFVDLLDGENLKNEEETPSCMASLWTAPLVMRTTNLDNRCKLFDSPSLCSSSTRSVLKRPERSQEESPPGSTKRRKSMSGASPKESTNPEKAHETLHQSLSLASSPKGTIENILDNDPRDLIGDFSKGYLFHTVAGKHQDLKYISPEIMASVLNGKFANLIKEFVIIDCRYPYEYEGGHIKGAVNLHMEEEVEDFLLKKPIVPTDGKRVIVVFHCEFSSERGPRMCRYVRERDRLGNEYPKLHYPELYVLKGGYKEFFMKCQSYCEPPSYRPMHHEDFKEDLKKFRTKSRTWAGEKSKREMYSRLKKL
Summary of the method: (§2)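 Recombinant human GST-Cdc25A fusion protein, each batch calibrated so that FDP was dephosphorylated linearly over 20 min. Fluorescein diphosphate was the substrate. Reactions ran 15 min at 25 °C in the dark and were stopped with sodium orthovanadate. IC50 came from at least two independent runs, each in triplicate.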

[2] = target: T2, M-phase inducer phosphatase 1 (Homo sapiens) (UniProt P30304); experiment: as §1; conditions: concentration not given here
T2 sequence (whole entry): T1 sequence (P30304 whole entry)
Summary of the method: as §2, with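 “orthovanadate. Fluorescein monophosphate was read at 485 nm excitation and 530 nm emission.” for “orthovanadate.”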

786-0 = experiment: Growth inhibitory activity was determined against 786-0 cancer cell line of renal cancer; assay type: functional; conditions: Homo sapiens
Summary of the method: (§3)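 NCI 60 human tumour cell line screen run at the National Cancer Institute. Cell growth and viability read with the protein stain sulforhodamine B, which binds basic amino acids of cells left attached after washing. […] MG MID is the mean GI50 calculated over all panels.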

A549 = experiment: Growth inhibitory activity was determined against A549/ATCC cancer cell line of non-small cell lung cancer; assay type: functional, Homo sapiens; conditions: Homo sapiens, A549; summary of the method: as §3
COLO 205 = experiment: Growth inhibitory activity was determined against COLO 205 cancer cell line colon cancer; assay type: functional, Homo sapiens; conditions: Homo sapiens, COLO 205; summary of the method: as §3
HT-29 = experiment: Growth inhibitory activity was determined against HT-29 cancer cell line colon cancer; assay type: functional, Homo sapiens; conditions: Homo sapiens, HT-29; summary of the method: as §3
LOX IMVI = experiment: Growth inhibitory activity was determined against LOX IMVI cancer cell line of melanoma; assay type: functional, Homo sapiens; conditions: Homo sapiens, LOX IMVI; summary of the method: as §3
NCI-H23 = experiment: Growth inhibitory activity was determined against NCI-H23 cancer cell line of non-small cell lung cancer; assay type: functional, Homo sapiens; conditions: Homo sapiens, NCI-H23; summary of the method: as §3
NCI-H522 = experiment: Growth inhibitory activity was determined against NCI-H522 cancer cell line of non-small cell lung cancer; assay type: functional; conditions: Homo sapiens; summary of the method: as §3
NCI/ADR-RES = experiment: Growth inhibitory activity was determined against NCI/ADR-RES cancer cell line of Breast cancer; assay type: functional, Homo sapiens; conditions: Homo sapiens, NCI/ADR-RES; summary of the method: as §3
OVCAR-8 = experiment: Growth inhibitory activity was determined against OVCAR-8 cancer cell line of Ovarian cancer; assay type: functional; conditions: Homo sapiens; summary of the method: as §3
SN12C = experiment: Growth inhibitory activity was determined against SN12C cancer cell line of renal cancer; assay type: functional; conditions: Homo sapiens; summary of the method: as §3
SF-539 = experiment: Growth inhibitory activity was determined against SF-539 cancer cell line of CNS cancer; assay type: functional; conditions: Homo sapiens; summary of the method: as §3
SF-268 = experiment: Growth inhibitory activity was determined against SF-268 cancer cell line of CNS cancer; assay type: functional; conditions: Homo sapiens; summary of the method: as §3
SK-MEL-5 = experiment: Growth inhibitory activity was determined against SK-MEL-5 cancer cell line of melanoma; assay type: functional, Homo sapiens; conditions: Homo sapiens, SK-MEL-5; summary of the method: as §3
UO-31 = experiment: Growth inhibitory activity was determined against UO-31 cancer cell line of renal cancer; assay type: functional; conditions: Homo sapiens; summary of the method: as §3
U-251 = experiment: Growth inhibitory activity was determined against U-251 cancer cell line of CNS cancer; assay type: functional; conditions: Homo sapiens; summary of the method: as §3
PC-3 = experiment: Growth inhibitory activity was determined against PC-3 cancer cell line of Prostate cancer; assay type: functional; conditions: Homo sapiens; summary of the method: as §3
T47D = experiment: Growth inhibitory activity was determined against T-47D cancer cell line of Breast cancer; assay type: functional, Homo sapiens; conditions: Homo sapiens, T47D; summary of the method: as §3
OVCAR-3 = experiment: Growth inhibitory activity was determined against OVCAR-3 cancer cell line of Ovarian cancer; assay type: functional; conditions: Homo sapiens; summary of the method: as §3
BT-549 (Homo sapiens) = experiment: Growth inhibitory activity was determined against BT-549 cancer cell line of Breast cancer; conditions: Homo sapiens, BT-549

IC50 [1]: > 100 µM
SMILES: CCOC(=O)CC(=O)CSC(=S)O[C@H]1CC[C@@]2(C)[C@@H](CC[C@@H]3[C@@H]2CC[C@]2(C)[C@@H]([C@H](C)CCCC(C)C)CC[C@@H]32)C1

IC50 [1]: > 50 µM
SMILES: CC(C)CCC[C@@H](C)[C@H]1CC[C@H]2[C@@H]3CC(=O)O[C@@](C)(CC/C=C\C#N)[C@H]3CC[C@]12C

IC50 [1]: 9.5 µM
SMILES: CC(C)CCC[C@@H](C)[C@H]1CC[C@H]2[C@H](CC(=O)O)[C@@H]([C@@]3(C)CCC=CC3=O)CC[C@]12C

inhibition [2]: 18%
SMILES: CC(C)CCC[C@@H](C)[C@H]1CC[C@H]2[C@@H]3CC[C@H]4C[C@@H](OC(=O)Nc5ccccc5)CC[C@]4(C)[C@H]3CC[C@]12C

IC50 [1]: 5.8 µM
SMILES: CC(C)CCC[C@@H](C)[C@H]1CC[C@H]2[C@H](CC(=O)O)[C@@H]([C@@]3(C)CC=CCC3=O)CC[C@]12C

IC50 [1]: > 100 µM
SMILES: CCOC(=O)C(C)SC(=S)O[C@H]1CC[C@@]2(C)[C@@H](CC[C@@H]3[C@@H]2CC[C@]2(C)[C@@H]([C@H](C)CCCC(C)C)CC[C@@H]32)C1 (stereo partly drawn)

GI50 (786-0): 1.44 µM
GI50 (A549): 4.27 µM
GI50 (COLO 205): 4.76 µM
GI50 (HT-29): 2.63 µM
GI50 (NCI-H23): 4.85 µM
GI50 (NCI-H522): 6.1 µM
GI50 (OVCAR-8): 1.97 µM
GI50 (SK-MEL-5): 4.37 µM
GI50 (U-251): 3.46 µM
GI50 (PC-3): 4.22 µM
GI50 (T47D): 4.09 µM
GI50 (OVCAR-3): 4 µM
GI50 (BT-549 (Homo sapiens)): 5.07 µM
SMILES: CC(C)CCC[C@@H](C)[C@H]1CC[C@H]2[C@@H]3CC(=O)N4C(=O)C=CCC[C@]4(C)[C@H]3CC[C@]12C
GI50 (LOX IMVI): 0.84 µM
GI50 (NCI/ADR-RES): 6.05 µM
GI50 (SN12C): 3.46 µM
GI50 (SF-539): 4.46 µM
GI50 (SF-268): > 25 µM
GI50 (UO-31): 2.95 µM

inhibition [2]: 16%
SMILES: CC(C)CCC[C@@H](C)[C@H]1CC[C@H]2[C@@H]3CC[C@H]4CC(NCCCC(=O)O)CC[C@]4(C)[C@H]3CC[C@]12C (stereo partly drawn)

IC50 [1]: 2.9 µM
SMILES: C=C(CCC(CC#N)OCC)[C@H]1CC[C@]2(C)[C@@H](C(C)CCCC(C)C)CC[C@H]2[C@@H]1CC(=O)O (stereo partly drawn)

IC50 [1]: 36.3 µM
SMILES: C/C(=C/C/C=C\C#N)[C@H]1CC[C@]2(C)[C@@H](C(C)CCCC(C)C)CC[C@H]2[C@@H]1CC(=O)O (stereo partly drawn)
